Measurements published in ChEMBL document CHEMBL3098029, “Studies on the synthetic and structural aspects of benzosuberones bearing 2, 4-thiazolidenone moiety as potential anti-cancer agents” (Eur J Med Chem, 2014).

Key:
HEK293 = assay: Cytotoxicity against HEK293 cells by MTT assay; type: cell-based; settings: Homo sapiens
Outline: (§1)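 Growth inhibition in 96-well plates, read by cell-mediated reduction of tetrazolium (MTT) to insoluble formazan, with doxorubicin as standard. Cell lines are A549 (alveolar adenocarcinoma, CCL-185), HeLa (cervical, CCL-2), MDA-MB-231 (breast, HTB26), MCF7 (breast, HTB22) and normal embryonic kidney HEK293. IC50 taken from plotted absorbance data, given as mean ± SD of three independent determinations.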

MCF7 = assay: Cytotoxicity against human MCF7 cells by MTT assay; type: functional, cell-based; outline: as §1
MDA-MB-231 = assay: Cytotoxicity against human MDA-MB-231 cells by MTT assay; type: functional, cell-based; outline: as §1
HeLa = assay: Cytotoxicity against human HeLa cells by MTT assay; type: functional, cell-based; outline: as §1
A549 = assay: Cytotoxicity against human A549 cells by MTT assay; type: functional, cell-based; outline: as §1

Question: Which IC50 (HEK293) does the source give for `O=C(CN1C(=O)S/C(=C\C2=C(Cl)c3ccccc3CCC2)C1=O)c1ccc(Cl)cc1` here?
Answer: Its IC50 is over 100 µM.

Question: And the IC50 (MCF7)?
Answer: Its IC50 is over 100 µM.

Question: And the IC50 (MDA-MB-231)?
Answer: The IC50 was over 100 µM.

Question: And the IC50 (HeLa)?
Answer: Its IC50 is over 100 µM.

Question: And the IC50 (A549)?
Answer: The IC50 was over 100 µM.

Question: For `Cc1ccc(C(=O)CN2C(=O)S/C(=C\C3=C(Cl)c4cc(C)c(C)cc4CCC3)C2=O)cc1`, which IC50 (HEK293) is on record?
Answer: Its IC50 is over 100 µM.

Question: What about the IC50 (MCF7) of the same compound?
Answer: Its IC50 is 1.91 µM.

Question: What about the IC50 (MDA-MB-231) of the same compound?
Answer: Its IC50 is 13.4 µM.

Question: What about the IC50 (HeLa) of the same compound?
Answer: Its IC50 is over 100 µM.

Question: And the IC50 (A549)?
Answer: Its IC50 is over 100 µM.

Question: What does the source list for `COc1ccc(C(=O)CN2C(=O)CSC2=O)cc1`?
Answer: IC50 (HEK293): > 100 µM; IC50 (MCF7): > 100 µM; IC50 (MDA-MB-231): > 100 µM; IC50 (HeLa): > 100 µM; IC50 (A549): > 100 µM

Question: For `Cc1ccc(C(=O)CN2C(=O)CSC2=O)cc1`, which IC50 (HEK293) is on record?
Answer: Its IC50 is over 100 µM.

Question: And the IC50 (MCF7)?
Answer: Its IC50 is over 100 µM.

Question: And the IC50 (MDA-MB-231)?
Answer: Its IC50 is over 100 µM.

Question: And the IC50 (HeLa)?
Answer: The IC50 was over 100 µM.

Question: What about the IC50 (A549) of the same compound?
Answer: The IC50 was 17 µM.

Question: With `COc1cccc2c1C(=O)c1c(O)c3c(c(O)c1C2=O)C[C@@](O)(C(=O)CO)C[C@@H]3O[C@H]1C[C@H](N)[C@H](O)[C@H](C)O1` [DOXORUBICIN] as the compound, how does the IC50 (HEK293) read?
Answer: Its IC50 is over 100 µM.

Question: How did the IC50 (HEK293) turn out when `Cc1cc2c(cc1C)C(Cl)=C(/C=C1\SC(=O)N(CC(=O)c3ccc(Cl)cc3)C1=O)CCC2` was run?
Answer: The IC50 was over 100 µM.

Question: And the IC50 (MCF7)?
Answer: The IC50 was 9.85 µM.

Question: What about the IC50 (MDA-MB-231) of the same compound?
Answer: Its IC50 is over 100 µM.

Question: What about the IC50 (HeLa) of the same compound?
Answer: Its IC50 is over 100 µM.

Question: And the IC50 (A549)?
Answer: Its IC50 is 3.49 µM.

Question: For `Cc1cc2c(cc1C)C(Cl)=C(/C=C1\SC(=O)N(CC(=O)c3ccccc3)C1=O)CCC2`, which IC50 (HEK293) is on record?
Answer: The IC50 was over 100 µM.

Question: What about the IC50 (MCF7) of the same compound?
Answer: Its IC50 is over 100 µM.

Question: And the IC50 (MDA-MB-231)?
Answer: Its IC50 is over 100 µM.

Question: What about the IC50 (HeLa) of the same compound?
Answer: Its IC50 is 7.89 µM.

Question: And the IC50 (A549)?
Answer: Its IC50 is over 100 µM.

Question: What does the source list for `O=C(CN1C(=O)CSC1=O)c1ccccc1`?
Answer: IC50 (HEK293): > 100 µM; IC50 (MCF7): > 100 µM; IC50 (MDA-MB-231): > 100 µM; IC50 (HeLa): > 100 µM; IC50 (A549): 14.1 µM

Question: Which results are given for `COc1ccc(C(=O)CN2C(=O)S/C(=C\C3=C(Cl)c4ccccc4CCC3)C2=O)cc1`?
Answer: IC50 (HEK293): > 100 µM; IC50 (MCF7): 8.95 µM; IC50 (MDA-MB-231): > 100 µM; IC50 (HeLa): > 100 µM; IC50 (A549): 5.44 µM

Question: With `O=C1NC(=O)/C(=C/C2=C(Cl)c3ccccc3CCC2)S1` as the compound, how does the IC50 (HEK293) read?
Answer: The IC50 was over 100 µM.

Question: And the IC50 (MCF7)?
Answer: The IC50 was over 100 µM.

Question: And the IC50 (MDA-MB-231)?
Answer: The IC50 was over 100 µM.

Question: What about the IC50 (HeLa) of the same compound?
Answer: The IC50 was over 100 µM.

Question: What about the IC50 (A549) of the same compound?
Answer: The IC50 was over 100 µM.

Question: How did the IC50 (HEK293) turn out when `O=C(CN1C(=O)S/C(=C\C2=C(Cl)c3ccccc3CCC2)C1=O)c1ccccc1` was run?
Answer: Its IC50 is over 100 µM.

Question: What about the IC50 (MCF7) of the same compound?
Answer: The IC50 was 5.31 µM.

Question: And the IC50 (MDA-MB-231)?
Answer: Its IC50 is 13.3 µM.

Question: And the IC50 (HeLa)?
Answer: Its IC50 is 2.98 µM.

Question: And the IC50 (A549)?
Answer: Its IC50 is 4.89 µM.

Question: Which results are given for `O=C(CN1C(=O)CSC1=O)c1ccc(Br)cc1`?
Answer: IC50 (HEK293): > 100 µM; IC50 (MCF7): > 100 µM; IC50 (MDA-MB-231): > 100 µM; IC50 (HeLa): > 100 µM; IC50 (A549): 22.7 µM

Question: How did the IC50 (HEK293) turn out when `O=C(CN1C(=O)CSC1=O)c1ccc(Cl)cc1` was run?
Answer: The IC50 was 14 µM.

Question: What about the IC50 (MCF7) of the same compound?
Answer: Its IC50 is over 100 µM.

Question: What about the IC50 (MDA-MB-231) of the same compound?
Answer: Its IC50 is over 100 µM.

Question: And the IC50 (HeLa)?
Answer: Its IC50 is over 100 µM.

Question: What about the IC50 (A549) of the same compound?
Answer: The IC50 was over 100 µM.

Question: Which results are given for `O=C(CN1C(=O)S/C(=C\C2=C(Cl)c3ccccc3CCC2)C1=O)c1ccc(Br)cc1`?
Answer: IC50 (HEK293): > 100 µM; IC50 (MCF7): 51.7 µM; IC50 (MDA-MB-231): > 100 µM; IC50 (HeLa): > 100 µM; IC50 (A549): 5.75 µM

Question: Which IC50 (HEK293) does the source give for `Cc1cc2c(cc1C)C(Cl)=C(/C=C1\SC(=O)N(CC(=O)c3ccc(Br)cc3)C1=O)CCC2` here?
Answer: The IC50 was over 100 µM.

Question: What about the IC50 (MCF7) of the same compound?
Answer: Its IC50 is 36.8 µM.

Question: What about the IC50 (MDA-MB-231) of the same compound?
Answer: Its IC50 is over 100 µM.

Question: And the IC50 (HeLa)?
Answer: Its IC50 is over 100 µM.

Question: And the IC50 (A549)?
Answer: Its IC50 is 9.69 µM.

Question: For `Cc1cc2c(cc1C)C(Cl)=C(/C=C1\SC(=O)NC1=O)CCC2`, which IC50 (HEK293) is on record?
Answer: The IC50 was over 100 µM.

Question: And the IC50 (MCF7)?
Answer: The IC50 was over 100 µM.

Question: What about the IC50 (MDA-MB-231) of the same compound?
Answer: The IC50 was 5.79 µM.

Question: What about the IC50 (HeLa) of the same compound?
Answer: Its IC50 is 5.89 µM.

Question: And the IC50 (A549)?
Answer: The IC50 was 5.39 µM.

Question: What does the source list for `Cc1ccc(C(=O)CN2C(=O)S/C(=C\C3=C(Cl)c4ccccc4CCC3)C2=O)cc1`?
Answer: IC50 (HEK293): > 100 µM; IC50 (MCF7): > 100 µM; IC50 (MDA-MB-231): 5.84 µM; IC50 (HeLa): 7.89 µM; IC50 (A549): > 100 µM

Question: Which results are given for `COc1ccc(C(=O)CN2C(=O)S/C(=C\C3=C(Cl)c4cc(C)c(C)cc4CCC3)C2=O)cc1`?
Answer: IC50 (HEK293): > 100 µM; IC50 (MCF7): > 100 µM; IC50 (MDA-MB-231): 7.89 µM; IC50 (HeLa): 17.9 µM; IC50 (A549): > 100 µM
